Columns and labels:
[1] = tested on: Mycobacterium tuberculosis; experiment: Antitubercular activity against Mycobacterium tuberculosis H37Rv expressing GFP assessed as growth inhibition at 1 ug/ml measured after 7 days by fluorescence analysis relative to control; assay type: functional; settings: 168 h, read-out: GI
Procedure, shortened: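 GFP-expressing H37Rv cultured in 7H9 with 10% OADC, 0.05% Tween 80 and 0.2% glycerol, sealed under an air-permeable membrane. Growth was read as fluorescence (excitation 485 nm, emission 528 nm) after seven days, in triplicate. Fluorescence tracks bacterial growth.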

[2] = molecular target: ATP-dependent translocase ABCB1 (Homo sapiens, UniProt P08183); experiment: Inhibition of human ABCB1 expressed in mouse T-lymphoma cells assessed as rhodamine-123 accumulation by measuring fluorescence activity ratio at 1 uM by flow cytometry relative to control; assay type: cell-based
[3] = molecular target: T1, Multidrug efflux ATP-binding/permease protein Rv0194 (Mycobacterium tuberculosis (strain ATCC 25618 / H37Rv)) (UniProt O53645); experiment: Inhibition of GFP-fused Mycobacterium tuberculosis H37Rv Rv0194 assessed as potentiation of clofazimine-mediated antitubercular activity by measuring clofazimine growth inhibition at 0.3 ug/ml (reference value: 39%)
T1 sequence (whole entry): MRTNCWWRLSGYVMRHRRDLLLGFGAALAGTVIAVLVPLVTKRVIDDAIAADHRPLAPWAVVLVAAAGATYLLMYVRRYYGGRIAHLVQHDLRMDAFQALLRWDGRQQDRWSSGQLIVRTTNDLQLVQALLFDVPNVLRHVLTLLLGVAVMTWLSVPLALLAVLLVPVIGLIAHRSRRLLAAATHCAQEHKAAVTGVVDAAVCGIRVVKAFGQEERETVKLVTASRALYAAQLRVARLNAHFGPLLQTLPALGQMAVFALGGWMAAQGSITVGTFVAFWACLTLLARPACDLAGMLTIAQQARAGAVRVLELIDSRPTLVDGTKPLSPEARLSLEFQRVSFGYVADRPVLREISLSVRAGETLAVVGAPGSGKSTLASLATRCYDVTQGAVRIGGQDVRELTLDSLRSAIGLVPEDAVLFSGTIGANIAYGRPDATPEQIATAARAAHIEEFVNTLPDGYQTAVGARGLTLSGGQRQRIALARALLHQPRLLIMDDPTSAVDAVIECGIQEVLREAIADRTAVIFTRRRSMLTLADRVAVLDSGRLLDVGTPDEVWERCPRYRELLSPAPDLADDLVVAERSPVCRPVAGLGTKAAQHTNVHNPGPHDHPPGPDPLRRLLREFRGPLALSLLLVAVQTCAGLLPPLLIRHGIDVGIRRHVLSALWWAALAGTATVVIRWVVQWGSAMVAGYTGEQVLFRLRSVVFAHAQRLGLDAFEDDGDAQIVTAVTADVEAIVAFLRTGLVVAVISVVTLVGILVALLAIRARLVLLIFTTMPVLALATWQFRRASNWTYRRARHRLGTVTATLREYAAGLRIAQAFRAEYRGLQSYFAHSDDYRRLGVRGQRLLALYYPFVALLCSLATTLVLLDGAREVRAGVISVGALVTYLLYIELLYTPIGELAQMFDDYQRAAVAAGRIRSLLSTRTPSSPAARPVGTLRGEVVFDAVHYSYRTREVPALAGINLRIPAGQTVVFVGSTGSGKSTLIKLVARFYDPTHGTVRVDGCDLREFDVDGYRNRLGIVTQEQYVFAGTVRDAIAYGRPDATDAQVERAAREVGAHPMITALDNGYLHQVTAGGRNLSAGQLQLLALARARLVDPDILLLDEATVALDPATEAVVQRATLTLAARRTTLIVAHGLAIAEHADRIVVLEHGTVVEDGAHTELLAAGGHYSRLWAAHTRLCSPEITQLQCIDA
Procedure, shortened: (§1)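 The antitubercular drug at set concentrations was tested alone and combined with the test compound held at 0.3 µg/mL. The GFP-expressing H37Rv growth assay was used: 7H9 with 10% OADC, 0.05% Tween 80 and 0.2% glycerol, seven days of culture, fluorescence at 485/528 nm, triplicates.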

[4] = molecular target: T1, Multidrug efflux ATP-binding/permease protein Rv0194 (Mycobacterium tuberculosis (strain ATCC 25618 / H37Rv)); experiment: Inhibition of GFP-fused Mycobacterium tuberculosis H37Rv Rv0194 assessed as potentiation of ciprofloxacin-mediated antitubercular activity by measuring ciprofloxacin growth inhibition at 0.3 ug/ml (reference value: 19%); procedure, shortened: as §1
[5] = molecular target: T1, Multidrug efflux ATP-binding/permease protein Rv0194 (Mycobacterium tuberculosis (strain ATCC 25618 / H37Rv)); experiment: Inhibition of GFP-fused Mycobacterium tuberculosis H37Rv Rv0194 assessed as potentiation of ciprofloxacin-mediated antitubercular activity by measuring fold increase in ciprofloxacin growth inhibition at 0.3 ug/ml

Chain of ATP-dependent translocase ABCB1 (P08183 whole entry, the tested form may be a part): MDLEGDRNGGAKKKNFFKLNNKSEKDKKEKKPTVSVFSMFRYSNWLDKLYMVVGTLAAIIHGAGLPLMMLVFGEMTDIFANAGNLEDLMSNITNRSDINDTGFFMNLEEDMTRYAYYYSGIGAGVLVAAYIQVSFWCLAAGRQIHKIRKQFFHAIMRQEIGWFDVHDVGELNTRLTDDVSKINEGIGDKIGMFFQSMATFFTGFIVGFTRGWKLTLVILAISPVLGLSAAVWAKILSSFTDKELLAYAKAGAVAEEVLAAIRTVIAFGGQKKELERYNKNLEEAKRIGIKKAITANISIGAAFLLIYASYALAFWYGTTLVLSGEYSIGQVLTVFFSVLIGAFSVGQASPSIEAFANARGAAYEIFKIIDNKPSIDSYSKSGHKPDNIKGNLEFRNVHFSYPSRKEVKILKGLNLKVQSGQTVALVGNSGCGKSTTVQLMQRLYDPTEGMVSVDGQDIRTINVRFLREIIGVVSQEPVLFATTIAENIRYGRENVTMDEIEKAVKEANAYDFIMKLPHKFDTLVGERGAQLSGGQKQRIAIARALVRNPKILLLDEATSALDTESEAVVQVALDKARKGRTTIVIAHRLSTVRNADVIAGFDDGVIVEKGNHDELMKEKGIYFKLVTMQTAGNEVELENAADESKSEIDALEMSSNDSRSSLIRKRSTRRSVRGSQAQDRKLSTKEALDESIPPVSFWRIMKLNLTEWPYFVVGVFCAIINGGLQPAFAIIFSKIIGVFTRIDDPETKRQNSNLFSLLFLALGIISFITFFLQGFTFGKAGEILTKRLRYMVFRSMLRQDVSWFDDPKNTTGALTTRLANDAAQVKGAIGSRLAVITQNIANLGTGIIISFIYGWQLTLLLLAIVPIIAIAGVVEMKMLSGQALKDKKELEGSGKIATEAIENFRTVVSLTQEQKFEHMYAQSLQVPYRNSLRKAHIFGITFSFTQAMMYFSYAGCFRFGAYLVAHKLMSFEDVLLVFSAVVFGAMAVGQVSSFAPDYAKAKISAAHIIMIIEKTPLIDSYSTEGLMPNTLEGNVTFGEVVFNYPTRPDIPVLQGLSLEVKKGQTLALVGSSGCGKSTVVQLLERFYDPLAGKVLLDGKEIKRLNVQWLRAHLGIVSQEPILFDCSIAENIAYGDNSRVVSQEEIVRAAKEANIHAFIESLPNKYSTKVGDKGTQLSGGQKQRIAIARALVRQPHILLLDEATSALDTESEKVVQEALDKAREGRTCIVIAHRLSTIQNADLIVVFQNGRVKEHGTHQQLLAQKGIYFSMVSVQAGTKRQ

Structure (SMILES)	inhibition of growth at 1 µg/mL [1]	Ratio [2]	growth inhibition (GI) [3]	growth inhibition (GI) [4]	fold change (FC) [5]
NNC(=O)c1ccncc1 [ISONIAZID]	97%	–	–	–	–
CCOC(=O)C1=CN(c2ccc(OC)cc2)C=C(C(=O)OCC)C1c1ccccc1	60%	3.9	–	–	–
CCOC(=O)C1=CN(c2ccc(OC)cc2)C=C(C(=O)OCC)C1c1ccc(OC)cc1	35%	1.2	–	–	–
CCOC(=O)C1=CN(c2ccccc2)C=C(C(=O)OCC)C1c1ccccc1	57%	4.3	–	–	–
CCOC(=O)C1=CN(c2ccc(OC)cc2)C=C(C(=O)OCC)C1c1cccc(OC)c1	41%	3.4	–	–	–
CCOC(=O)C1=CN(c2ccccc2)C=C(C(=O)OCC)C1c1ccc(OC)cc1	25%	–	–	–	–
CCOC(=O)C1=CN(c2ccccc2)C=C(C(=O)OCC)C1c1ccc(OC)c(OC)c1	30%	7.3	60%	46%	2.5
CCOC(=O)C1=CN(c2ccccc2)C=C(C(=O)OCC)C1c1cccc(OC)c1	61%	1.1	–	–	–
CCOC(=O)C1=CN(c2ccc(OC)cc2)C=C(C(=O)OCC)C1c1ccc(OC)c(OC)c1	60%	5.2	–	–	–

From ChEMBL document CHEMBL3868629, “Discovery of novel N-phenyl 1,4-dihydropyridines with a dual mode of antimycobacterial activity” (Bioorg Med Chem Lett, 2016)
